Measurements gathered from unrelated publications.
Lines come from different studies, so protocols differ.
Organism: Severe acute respiratory syndrome coronavirus 2

SMILES	assay	system	conditions	endpoint	value
Fc1ccc(C(OCCN2CCN(CCCc3ccccc3)CC2)c2ccc(F)cc2)cc1	viral replication, inhibitor	A549-ACE2	–	IC50	6.03 µM
COc1ccc(C[C@@H]2c3cc(Oc4cc(C[C@@H]5c6cc(O)c(OC)cc6CCN5C)ccc4O)c(OC)cc3CCN2C)cc1	cytopathic effect	Vero C1008	12.5 µM	inhibition	0%
O=C(Nc1ccccc1F)c1cc2c(=O)n3ccccc3nc2n1Cc1ccccc1	viral replication	Vero	1 nM	inhibition	12.3%
C=C1[C@H](CO)[C@@H](O)C[C@@H]1n1cnc2c(=O)[nH]c(N)nc21	viral replication, inhibitor	Huh-7	–	IC50	0.042 µM
N#C[C@@]1(c2ccc3c(N)ncnn23)O[C@H](CO)[C@@H](O)[C@H]1O	viral replication, inhibitor, qPCR	Vero C1008	48 h	EC90	0.77 µM
CCN(C(C)=O)c1cccc(-c2ccnc3c(C#N)cnn23)c1	viral replication, inhibitor	Vero C1008	1 µM	inhibition	42.1%
CC(C)=CCc1c(O)ccc(C(=O)/C=C/c2ccc(O)cc2)c1O	cytopathic effect	Vero C1008	100 µM	inhibition	90%
COC(=O)Nc1nc2cc(C3(O)c4ccccc4C(=O)N3c3cc(Cl)ccc3C)ccc2[nH]1 (stereo not drawn)	viral replication, inhibitor	Vero C1008	1 µM	inhibition	40.3%
CCC(CC)COC(=O)[C@H](C)N[P@](=O)(OC[C@H]1O[C@@](C#N)(c2ccc3c(N)ncnn23)[C@H](O)[C@@H]1O)Oc1ccccc1	viral replication, inhibitor, qPCR	Vero C1008	48 h	EC90	7.05 µM
C=C[C@@](C)(/C=C/c1ccc(O)cc1)CCC=C(C)C	cytopathic effect	Vero C1008	3.125 µM	inhibition	0%
CCC(CC)COC(=O)[C@H](C)N[P@](=O)(OC[C@H]1O[C@@](C#N)(c2ccc3c(N)ncnn23)[C@H](O)[C@@H]1O)Oc1ccccc1	viral replication, inhibitor	Huh-7	–	IC50	0.006 µM
Cn1c(C(=O)Nc2ccc3c(c2)OCCO3)cc2c(=O)n3ccccc3nc21	viral replication	Vero	0.1 µM	inhibition	37.7%
O=C(/C=C/c1ccc(O)c(O)c1/C=C/c1ccc(O)c(O)c1)O[C@H](Cc1ccc(O)c(O)c1)C(=O)O	cytopathic effect, inhibitor	Vero C1008	0.7812 µM	inhibition	0%
CCC(CC)COC(=O)[C@H](C)N[P@](=O)(OC[C@H]1O[C@@](C#N)(c2ccc3c(N)ncnn23)[C@H](O)[C@@H]1O)Oc1ccccc1	viral replication	Vero	10 nM	inhibition	53.8%
CC1=NN(c2ccccc2)C(=O)C1	viral replication, inhibitor	Huh-7	–	IC50	> 2 µM
Cc1cccn2c(=O)c3cc(C(=O)Nc4ccc(N(C)C)cc4)n(C)c3nc12	viral replication	Vero	10 nM	inhibition	7.3%
CCC(CC)COC(=O)[C@H](C)N[P@](=O)(OC[C@H]1O[C@@](C#N)(c2ccc3c(N)ncnn23)[C@H](O)[C@@H]1O)Oc1ccccc1	viral replication, inhibitor	Vero C1008	–	EC50	< 100 µM
OCCN1CCN(CCCN2c3ccccc3C=Cc3ccccc32)CC1	viral replication	Vero C1008	–	IC50	10 µM
CCC(C)(C)C(=O)O[C@H]1C[C@@H](C)C=C2C=C[C@H](C)[C@H](CC[C@@H]3C[C@@H](O)CC(=O)O3)[C@H]21	viral replication, inhibitor	Huh-7	–	IC50	> 2 µM
[2H]C([2H])([2H])n1cc2cc(/N=c3\[nH]c(=O)n(Cc4ncn(C)n4)c(=O)n3Cc3cc(F)c(F)cc3F)c(Cl)cc2n1	viral replication, inhibitor, qPCR	–	48 h	EC50	0.018 µM

SMILES	assay	system	conditions	endpoint	value
N#Cc1ccc2[nH]cc(CCCCN3CCN(c4ccc5oc(C(=N)Cl)cc5c4)CC3)c2c1	viral replication, inhibitor	Huh-7	–	IC50	> 2 µM
CCCN(CCC)c1cc(C)nc2c(-c3cnc(N(C)C)cc3C)c(C)nn12	viral replication, inhibitor	Vero C1008	1 µM	inhibition	60%
O=C(O[C@@H]1Cc2c(O)cc(O)cc2O[C@@H]1c1cc(O)c(O)c(O)c1)c1cc(O)c(O)c(O)c1	cytopathic effect	Vero C1008	1.562 µM	inhibition	0%
CN1CCN(C2=Nc3ccccc3Oc3ccc(Cl)cc32)CC1	viral replication, inhibitor	Vero C1008	–	IC50	11.5 µM
N[C@@H](Cc1cc(I)c(Oc2cc(I)c(O)c(I)c2)c(I)c1)C(=O)O	plaque formation, inhibitor	Vero C1008	–	EC50	7 µM
Cc1cc2c(cc1C(=O)Oc1ccc(C(=O)O)cc1)C(C)(C)CCC2(C)C	viral replication, inhibitor	Vero C1008	1 µM	inhibition	49.8%
CCN(CC)CCCC(C)Nc1ccnc2cc(Cl)ccc12 (stereo not drawn)	viral replication, inhibitor	A549-ACE2	–	IC50	0.912 µM
CCCCCCCCCCCCCCCCCCOC[C@H](COP(=O)(O)OC[C@H]1O[C@@](C#N)(c2ccc3c(N)ncnn23)[C@H](O)[C@@H]1O)OCc1ccccc1	viral replication, inhibitor, qPCR	Vero C1008	–	EC50	0.14 µM
CCOC(=O)c1[nH]c2cc(OC)c(OC)cc2c1CCN1CCN(c2ccccc2)CC1	viral replication, inhibitor	Vero C1008	1 µM	inhibition	52.8%
CCCCCCCCCCCCCCCCCCOCCOP(=O)(O)OC[C@H]1O[C@@](C#N)(c2ccc3c(N)ncnn23)[C@H](O)[C@@H]1O	viral replication, inhibitor, qPCR	Vero C1008	48 h	EC90	0.33 µM
CCCN(CCC)CCc1ccc(OC)c(OCCc2ccccc2)c1	viral replication	Vero C1008	–	IC50	3.89 µM
c1ccc([C@H]2CN3CCSC3=N2)cc1	viral replication, inhibitor	Huh-7	–	IC50	> 2 µM
CC(CN1c2ccccc2Sc2ccccc21)N(C)C (stereo not drawn)	viral replication	Vero C1008	–	IC50	3.16 µM
CN[C@@H](C)C(=O)N[C@H]1CN(C(=O)CC(C)C)CC[C@H]2CC[C@@H](C(=O)NC(c3ccccc3)c3ccccc3)N2C1=O	viral replication, inhibitor	Vero C1008	1 µM	inhibition	54%
CN(C)CCC=C1c2ccccc2CCc2ccccc21	viral replication	Vero C1008	–	IC50	2.82 µM
Cn1c(C(=O)Nc2ccc(Cl)cc2)cc2c(=O)n3ccccc3nc21	viral replication	Vero	1 nM	inhibition	5.41%
CCCCCCCCCCCCCCCCOCCCOP(=O)(O)OC[C@H]1O[C@@](C#N)(c2ccc3c(N)ncnn23)[C@H](O)[C@@H]1O	viral replication, inhibitor, qPCR	Vero C1008	–	EC50	0.63 µM
Cc1cc(NC(=O)c2cc3c(=O)n4cccc(C)c4nc3n2C)ccc1Br	viral replication	Vero	10 µM	inhibition	91.9%
OC(CCN1CCCCC1)(c1ccccc1)C1CCCCC1 (stereo not drawn)	viral replication	Vero C1008	–	IC50	8.91 µM
